What all share (type): cell-based
The target in assay [1] is T1, Peroxisomal multifunctional enzyme type 2 (Mus musculus) (UniProt P51660).
T1 sequence (whole entry): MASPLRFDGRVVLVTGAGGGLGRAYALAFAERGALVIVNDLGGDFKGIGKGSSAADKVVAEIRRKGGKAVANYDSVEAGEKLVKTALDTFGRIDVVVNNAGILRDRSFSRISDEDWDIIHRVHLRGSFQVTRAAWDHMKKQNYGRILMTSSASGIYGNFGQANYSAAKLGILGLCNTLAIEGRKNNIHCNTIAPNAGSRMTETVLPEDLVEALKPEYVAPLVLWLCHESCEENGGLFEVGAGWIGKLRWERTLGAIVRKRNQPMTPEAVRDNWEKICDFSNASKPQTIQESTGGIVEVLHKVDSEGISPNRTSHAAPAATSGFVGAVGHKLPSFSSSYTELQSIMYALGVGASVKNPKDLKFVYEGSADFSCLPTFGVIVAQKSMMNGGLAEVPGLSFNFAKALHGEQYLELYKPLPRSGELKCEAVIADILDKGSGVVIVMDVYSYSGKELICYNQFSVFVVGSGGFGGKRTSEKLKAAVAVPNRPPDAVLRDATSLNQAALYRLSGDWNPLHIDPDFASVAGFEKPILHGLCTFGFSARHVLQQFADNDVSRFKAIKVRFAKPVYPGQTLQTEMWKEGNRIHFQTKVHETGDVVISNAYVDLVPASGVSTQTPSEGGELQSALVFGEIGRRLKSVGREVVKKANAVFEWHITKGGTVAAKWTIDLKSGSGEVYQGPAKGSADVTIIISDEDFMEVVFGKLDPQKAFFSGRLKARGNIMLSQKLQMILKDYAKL
Description: Binding affinity to 17beta-HSD4 in mouse LPS-treated RAW264.7 cells at 200 nM after 2 hrs by MALDI mass spectrometry analysis.

The target of assay [2] is T2, 3-oxo-5-alpha-steroid 4-dehydrogenase 1 (Homo sapiens) (UniProt P18405).
T2 sequence (whole entry): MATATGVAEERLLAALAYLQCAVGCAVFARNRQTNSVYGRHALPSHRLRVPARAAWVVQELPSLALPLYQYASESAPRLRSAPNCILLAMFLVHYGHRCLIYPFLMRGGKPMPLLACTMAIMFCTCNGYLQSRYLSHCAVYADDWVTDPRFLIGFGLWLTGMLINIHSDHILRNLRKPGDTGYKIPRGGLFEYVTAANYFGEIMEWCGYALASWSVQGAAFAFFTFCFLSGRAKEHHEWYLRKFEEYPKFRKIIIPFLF
Description: Binding affinity to S5A1 in human DU145 cells at 200 to 600 nM by affinity chromatography analysis. As to conditions: DU-145.

Assay [3] deals with T2, 3-oxo-5-alpha-steroid 4-dehydrogenase 1 (Homo sapiens). As to the kind of experiment: Binding affinity to S5A1 in human PC3 cells at 200 to 600 nM by affinity chromatography analysis. As to conditions: PC-3.
In assay [4] the target is T3, Extended synaptotagmin-1 (Mus musculus) (UniProt Q3U7R1).
T3 sequence (whole entry): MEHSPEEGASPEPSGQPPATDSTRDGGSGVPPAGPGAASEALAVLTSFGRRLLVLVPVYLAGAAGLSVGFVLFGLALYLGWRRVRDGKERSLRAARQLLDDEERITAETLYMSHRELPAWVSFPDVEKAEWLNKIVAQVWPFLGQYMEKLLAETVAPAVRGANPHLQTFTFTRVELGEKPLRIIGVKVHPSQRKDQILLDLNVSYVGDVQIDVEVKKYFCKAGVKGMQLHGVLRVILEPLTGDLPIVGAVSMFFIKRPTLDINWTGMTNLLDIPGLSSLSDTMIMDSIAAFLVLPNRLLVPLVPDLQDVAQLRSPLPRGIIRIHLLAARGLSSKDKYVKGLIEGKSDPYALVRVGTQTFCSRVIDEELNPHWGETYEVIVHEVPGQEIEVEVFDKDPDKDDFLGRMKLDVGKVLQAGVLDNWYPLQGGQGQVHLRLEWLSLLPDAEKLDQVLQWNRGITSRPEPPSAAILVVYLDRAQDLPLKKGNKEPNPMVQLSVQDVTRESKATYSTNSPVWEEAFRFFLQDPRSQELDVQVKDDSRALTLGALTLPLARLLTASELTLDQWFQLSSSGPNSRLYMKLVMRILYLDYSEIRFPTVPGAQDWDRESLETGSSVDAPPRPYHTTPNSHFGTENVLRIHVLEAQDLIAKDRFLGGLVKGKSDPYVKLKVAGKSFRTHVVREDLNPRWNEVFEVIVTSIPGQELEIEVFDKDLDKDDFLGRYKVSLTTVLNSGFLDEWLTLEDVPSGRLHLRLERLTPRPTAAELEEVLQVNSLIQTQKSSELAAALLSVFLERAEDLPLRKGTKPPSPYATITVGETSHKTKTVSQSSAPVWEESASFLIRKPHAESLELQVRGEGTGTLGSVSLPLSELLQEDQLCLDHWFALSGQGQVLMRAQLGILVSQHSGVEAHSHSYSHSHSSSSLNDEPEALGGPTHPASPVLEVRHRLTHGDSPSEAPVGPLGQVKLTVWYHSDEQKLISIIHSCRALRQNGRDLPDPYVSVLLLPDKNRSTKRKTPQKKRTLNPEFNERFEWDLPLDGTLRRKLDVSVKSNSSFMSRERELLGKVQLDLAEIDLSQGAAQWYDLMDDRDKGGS
Description: Binding affinity to E-Syt1 in mouse RAW264.7 cells at 600 nM by Western blot analysis. In a few lines: (§1)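 Streptavidin affinity pull-down was run side by side in lysates from LPS-treated and untreated mouse Raw264.7 macrophages. Biotin, biotinylated β-sitosterol or biotinylated cholesterol was used at 200 nM for 17β-HSD4 and 600 nM for E-Syt1. Probe incubation with lysate was 2 h, followed by overnight streptavidin agarose capture.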

For assay [5], the target named is T4, Extended synaptotagmin-1 (Homo sapiens) (UniProt Q9BSJ8).
T4 sequence (whole entry): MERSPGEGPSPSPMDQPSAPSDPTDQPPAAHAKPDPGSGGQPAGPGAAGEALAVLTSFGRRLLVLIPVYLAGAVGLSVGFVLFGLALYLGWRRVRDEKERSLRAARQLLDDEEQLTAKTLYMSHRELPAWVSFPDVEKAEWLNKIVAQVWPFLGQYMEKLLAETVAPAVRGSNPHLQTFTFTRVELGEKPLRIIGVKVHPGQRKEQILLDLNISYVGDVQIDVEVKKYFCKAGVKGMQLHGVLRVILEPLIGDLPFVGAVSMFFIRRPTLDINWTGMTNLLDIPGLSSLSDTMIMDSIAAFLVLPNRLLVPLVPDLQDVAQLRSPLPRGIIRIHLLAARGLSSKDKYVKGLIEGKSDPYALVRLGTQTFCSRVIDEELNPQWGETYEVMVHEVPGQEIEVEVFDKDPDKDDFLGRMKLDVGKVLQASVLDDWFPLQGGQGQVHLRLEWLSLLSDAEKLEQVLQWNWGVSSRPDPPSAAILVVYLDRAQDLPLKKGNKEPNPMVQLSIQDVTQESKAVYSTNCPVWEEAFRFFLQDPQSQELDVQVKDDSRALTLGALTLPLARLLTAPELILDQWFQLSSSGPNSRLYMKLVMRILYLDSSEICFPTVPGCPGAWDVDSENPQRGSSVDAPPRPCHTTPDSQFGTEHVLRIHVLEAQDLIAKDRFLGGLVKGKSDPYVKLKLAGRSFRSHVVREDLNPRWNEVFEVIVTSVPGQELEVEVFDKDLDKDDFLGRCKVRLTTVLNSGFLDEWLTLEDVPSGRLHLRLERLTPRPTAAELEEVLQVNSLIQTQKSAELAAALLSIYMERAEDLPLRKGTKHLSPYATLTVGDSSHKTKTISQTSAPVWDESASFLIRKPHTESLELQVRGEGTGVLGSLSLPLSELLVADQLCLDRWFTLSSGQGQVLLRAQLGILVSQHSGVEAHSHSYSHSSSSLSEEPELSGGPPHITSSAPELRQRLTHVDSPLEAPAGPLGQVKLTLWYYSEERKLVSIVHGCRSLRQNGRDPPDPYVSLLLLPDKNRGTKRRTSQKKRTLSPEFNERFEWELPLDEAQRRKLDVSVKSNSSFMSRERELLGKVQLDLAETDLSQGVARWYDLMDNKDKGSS
As to the kind of experiment: Binding affinity to E-Syt1 in human PC3 cells at 600 nM by affinity chromatography analysis. As to conditions: PC-3.

Assay [6] has as its target T1, Peroxisomal multifunctional enzyme type 2 (Mus musculus). As to the kind of experiment: Binding affinity to 17beta-HSD4 in mouse RAW264.7 cells at 200 nM after 2 hrs by MALDI mass spectrometry analysis. In a few lines: as §1
The target in assay [7] is T3, Extended synaptotagmin-1 (Mus musculus). As to the kind of experiment: Binding affinity to E-Syt1 in mouse LPS-treated RAW264.7 cells at 600 nM by Western blot analysis. The method, boiled down:
as §1

Assay [8] has as its target T4, Extended synaptotagmin-1 (Homo sapiens). Description: Binding affinity to E-Syt1 in human DU145 cells at 600 nM by affinity chromatography analysis. The conditions noted are these: DU-145.
For assay [9], the target named is T5, Peroxisomal multifunctional enzyme type 2 (Homo sapiens) (UniProt P51659).
T5 sequence (whole entry): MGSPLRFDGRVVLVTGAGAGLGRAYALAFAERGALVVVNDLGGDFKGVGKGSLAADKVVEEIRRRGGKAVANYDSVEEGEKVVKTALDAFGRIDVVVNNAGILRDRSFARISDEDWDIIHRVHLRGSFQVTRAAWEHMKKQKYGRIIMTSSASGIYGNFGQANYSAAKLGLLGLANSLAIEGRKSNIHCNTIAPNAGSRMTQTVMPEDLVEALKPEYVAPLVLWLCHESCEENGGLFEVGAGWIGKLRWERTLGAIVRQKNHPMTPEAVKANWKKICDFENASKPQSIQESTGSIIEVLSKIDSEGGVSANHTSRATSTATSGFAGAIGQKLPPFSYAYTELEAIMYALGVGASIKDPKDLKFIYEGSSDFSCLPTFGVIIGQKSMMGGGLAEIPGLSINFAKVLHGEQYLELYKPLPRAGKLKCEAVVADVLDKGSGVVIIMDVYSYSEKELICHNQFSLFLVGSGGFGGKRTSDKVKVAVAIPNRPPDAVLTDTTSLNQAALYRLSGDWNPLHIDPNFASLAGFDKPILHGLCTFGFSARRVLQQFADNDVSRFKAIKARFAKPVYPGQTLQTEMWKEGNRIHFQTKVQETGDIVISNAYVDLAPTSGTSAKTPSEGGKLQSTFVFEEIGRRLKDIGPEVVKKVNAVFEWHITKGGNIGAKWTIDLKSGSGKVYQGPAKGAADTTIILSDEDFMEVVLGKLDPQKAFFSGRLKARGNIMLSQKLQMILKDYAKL
Description: Binding affinity to 17beta-HSD4 in human DU145 cells at 200 nM by affinity chromatography analysis. The conditions noted are these: DU-145.

The target of assay [10] is T3, Extended synaptotagmin-1 (Mus musculus). As to the kind of experiment: Binding affinity to E-Syt1 in mouse LPS-treated RAW264.7 cells at 600 nM after 2 hrs by MALDI mass spectrometry analysis.
In assay [11] the target is T1, Peroxisomal multifunctional enzyme type 2 (Mus musculus). Description: Binding affinity to 17beta-HSD4 in mouse RAW264.7 cells at 200 nM by Western blot analysis. In a few lines:
as §1
In general terms: A western blot detects proteins with antibodies after separation by electrophoresis.

The target is the same in assay [12]. As to the kind of experiment: Binding affinity to 17beta-HSD4 in mouse LPS-treated RAW264.7 cells at 200 nM by Western blot analysis. In a few lines:
as §1

In assay [13] the target is T3, Extended synaptotagmin-1 (Mus musculus). Description: Binding affinity to E-Syt1 in mouse RAW264.7 cells at 600 nM after 2 hrs by MALDI mass spectrometry analysis. The method, boiled down:
as §1

The target in assay [14] is T5, Peroxisomal multifunctional enzyme type 2 (Homo sapiens). Description: Binding affinity to 17beta-HSD4 in human PC3 cells at 200 nM by affinity chromatography analysis. The conditions noted are these: PC-3.

Molecules are shown by their SMILES. Activity calls are given as the source filed them. No cut-off for these calls is given here.

As to `CC[C@H](CC[C@@H](C)[C@H]1CC[C@H]2[C@@H]3CC=C4C[C@@H](OCc5cn(CCOCCOCCOCCNC(=O)CCCC[C@@H]6SC[C@@H]7NC(=O)N[C@@H]76)nn5)CC[C@]4(C)[C@H]3CC[C@]12C)C(C)C`, the outcome in [1], in assay [4], in [5], in [6], in assay [7] and in assay [8] was Active. The result in assay [9], in assay [10], in [11], in assay [12], in assay [13] and in assay [14] was Active. Further, the outcome in assay [2] and in assay [3] was inactive.
Turning to `CC(C)CCC[C@@H](C)[C@H]1CC[C@H]2[C@@H]3CC=C4C[C@@H](OCc5cn(CCOCCOCCOCCNC(=O)CCCC[C@@H]6SC[C@@H]7NC(=O)N[C@@H]76)nn5)CC[C@]4(C)[C@H]3CC[C@]12C`, the result in assay [2] and in [3] was inactive. For the same molecule, the outcome in assay [9], in [11], in [12] and in assay [14] was Active.

The values are drawn from ChEMBL document CHEMBL3621130, “Identification and characterization of β-sitosterol target proteins” (Bioorg Med Chem Lett, 2015).
